Source: PMC5515376 (Nature, 2016)
Where two headings read alike, the source gives them in different places.

Key:
[1] = tested on: P. falciparum Dd2; assay: In vitro P. falciparum blood-stage growth inhibition assay; assay type: cell-based, Plasmodium falciparum
[2] = tested on: P. falciparum 3D7 stage IV–V gametocytes; assay: In vitro transmission-blocking assay; assay type: cell-based, Plasmodium falciparum
In short: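 3D7 cultures were treated 3 days with 50 mM N-acetyl-D-glucosamine to remove asexual parasites. Stage IV–V gametocytes were then isolated on a discontinuous Percoll gradient. Gametocytes (1.0 × 10^5 per well) were incubated with compound for 72 h. Viability was measured by CellTiter-Glo luminescence.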

[3] = Solubility assay in PBS; assay type: physicochemical; settings: for PBS solubility: PBS pH 7.4 with 1% DMSO
In short: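 Compound was prepared at 100 µM in triplicate, both in 100% DMSO and in PBS pH 7.4 with 1% DMSO. Samples were shaken at 750 r.p.m. for 18 h at room temperature. Analysis was by UPLC–MS with single-ion detection. PBS response was fitted to a two-point calibration built from the DMSO samples.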

[4] = tested on: P. falciparum NITD609^R; assay: Blood-stage growth inhibition, P. falciparum NITD609^R strain; assay type: cell-based, Plasmodium falciparum
In short: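 Asexual blood-stage parasites were cultured to 3–8% parasitaemia, counted on Giemsa smears, and diluted in medium to 2.0% parasitaemia and 2.0% haematocrit. This suspension was added to compound dispensed from DMSO, giving a final 1% parasitaemia and 1% haematocrit, with mefloquine as control. Plates were incubated for 72 h at 37 °C. Growth was read by SYBR Green I fluorescence in Tris/EDTA/saponin/Triton X-100 lysis buffer.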

[5] = tested on: parasite cytosolic Na^+ concentration; assay: Parasite cytosolic Na+ concentration measurement; assay type: cell-based, Plasmodium falciparum; settings: after treatment
[6] = tested on: Mammalian cells (HepG2, A549, and HEK293); assay: Mammalian cell cytotoxicity; assay type: cell-based; settings: initial characterization
In short: (§1)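 HepG2, A549 or HEK293 cells were grown in DMEM with 10% FBS and 1% antibiotic–antimycotic and tested mycoplasma-free. Cells (1 × 10^6) were seeded one day before treatment. They were exposed to ascending compound doses for 72 h, and viability was read by CellTiter-Glo.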

[7] = Plasma protein binding assay; assay type: in vitro ADME
In short: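 Binding was measured by equilibrium dialysis in a RED device. Compound at 5 µM, in duplicate, was placed in mouse plasma (0.95% acetonitrile, 0.05% DMSO) against PBS pH 7.4. Incubation was 5 h at 37 °C with 350 r.p.m. orbital shaking. Both sides were analysed by UPLC–MS with single-ion detection.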

[8] = Metabolic stability assay, mouse liver microsomes; assay type: in vitro ADME
In short: (§2)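 Liver microsomes (0.2 mg ml−1) were incubated with compound (0.5 and 5 µM) plus NADPH for 0, 10 and 90 min. Human microsomes or mouse CD-1 microsomes were used, as named in each line. Compound depletion was measured by LC–MS/MS and used to estimate Km, Vmax and half-life.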

[9] = Metabolic stability assay, human liver microsomes; assay type: in vitro ADME
In short: as §2

[10] = tested on: HepG2 cell line; assay: Mammalian cell cytotoxicity assay; assay type: cell-based, human; settings: for CC50: read-out: HepG2 CC50, 72 h; for Cytotoxicity: HepG2 cell line
In short: as §1

[11] = molecular target: hERG channel (Homo sapiens, UniProt Q12809); assay: hERG channel inhibition assay; assay type: cell-based; settings: read-out: hERG IC50; IKr
hERG channel, sequence (Q12809 whole entry): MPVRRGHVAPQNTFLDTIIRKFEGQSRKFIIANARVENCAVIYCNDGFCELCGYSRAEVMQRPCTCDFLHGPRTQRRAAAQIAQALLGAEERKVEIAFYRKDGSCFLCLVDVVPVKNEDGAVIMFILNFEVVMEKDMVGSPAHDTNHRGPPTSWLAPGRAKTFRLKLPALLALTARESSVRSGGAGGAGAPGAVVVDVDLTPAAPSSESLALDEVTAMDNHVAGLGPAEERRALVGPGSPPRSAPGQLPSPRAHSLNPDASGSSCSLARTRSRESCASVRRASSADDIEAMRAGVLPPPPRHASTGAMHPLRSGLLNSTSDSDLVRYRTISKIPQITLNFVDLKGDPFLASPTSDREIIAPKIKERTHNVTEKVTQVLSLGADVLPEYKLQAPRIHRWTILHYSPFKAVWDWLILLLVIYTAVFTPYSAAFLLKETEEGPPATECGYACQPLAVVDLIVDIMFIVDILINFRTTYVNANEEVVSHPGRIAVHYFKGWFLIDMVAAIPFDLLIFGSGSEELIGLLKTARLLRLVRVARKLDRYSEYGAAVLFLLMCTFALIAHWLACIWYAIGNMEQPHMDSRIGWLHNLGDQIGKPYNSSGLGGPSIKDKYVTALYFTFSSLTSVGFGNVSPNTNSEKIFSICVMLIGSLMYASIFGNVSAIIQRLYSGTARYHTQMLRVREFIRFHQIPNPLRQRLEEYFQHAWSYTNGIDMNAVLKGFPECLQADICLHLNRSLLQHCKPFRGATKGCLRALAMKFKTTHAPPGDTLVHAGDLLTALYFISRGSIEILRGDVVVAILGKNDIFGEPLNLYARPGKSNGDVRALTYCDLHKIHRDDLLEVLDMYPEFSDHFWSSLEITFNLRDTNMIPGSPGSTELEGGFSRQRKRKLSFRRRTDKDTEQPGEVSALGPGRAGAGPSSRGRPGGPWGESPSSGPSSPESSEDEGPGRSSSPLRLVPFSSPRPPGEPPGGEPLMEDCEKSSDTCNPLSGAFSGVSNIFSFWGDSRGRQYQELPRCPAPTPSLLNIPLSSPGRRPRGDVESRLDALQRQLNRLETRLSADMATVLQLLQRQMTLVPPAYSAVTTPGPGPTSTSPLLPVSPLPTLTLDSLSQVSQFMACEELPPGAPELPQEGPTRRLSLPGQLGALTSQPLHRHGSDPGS
In short: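 hERG current was measured in hERG-expressing cell lines by automated patch clamp (QPatch-HTX).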

[12] = Mouse pharmacokinetics assay; assay type: in vivo; settings: CD-1 mice; for AUC0-t: t = 24 h
In short: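 Female CD-1 mice received single intravenous and oral doses. Parameters were estimated by non-compartmental analysis.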

[13] = tested on: P. falciparum (NF54) gametocytes; assay: In vitro transmission-blocking imaging assay; assay type: cell-based, Plasmodium falciparum
In short: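 Highly synchronous NF54 pf-LUC-GFP gametocytes were induced from a single asexual cycle. They were exposed to 16 compound doses, with final controls of 0.4% DMSO and 5 µM puromycin, for 72 h at 37 °C under 5% CO2/5% O2/90% N2 and 60% humidity. MitoTracker Red CM-H2XRos was then added overnight, and plates were imaged after ≥1 h at room temperature. IC50 came from a 4-parameter variable-slope fit.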

[14] = tested on: P. falciparum (NF54) male and female stage-V gametocytes; assay: Dual gamete formation assay; assay type: cell-based, Plasmodium falciparum
[15] = tested on: P. falciparum (NF54) liver stage; assay: In vitro P. falciparum liver-stage assay; assay type: cell-based, Plasmodium falciparum
[16] = tested on: P. berghei (ANKA) liver stage; assay: In vitro P. berghei liver-stage assay; assay type: cell-based, Plasmodium berghei; settings: P. berghei (ANKA), Liver stage
In short: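 HepG2 cells (~17,500 per well, in duplicate) were cultured 18–24 h, then the medium was exchanged and compound added. After 1 h, 4,000 P. berghei ANKA GFP–luc sporozoites per well were added, freshly dissected from A. stephensi mosquitoes. Plates were spun 10 min at 1,000 r.p.m. and incubated 48 h at 37 °C. Parasite load was read by Bright-Glo luminescence.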

[17] = read-out: PfDd2 EC50, asexual blood-stage parasites (Dd2), SAR table
[18] = read-out: Pf, Dd2 EC50, blood stage
[19] = printed in the IV (3) column, PO (10) vs IV (3) mg/kg
[20] = P. falciparum (Dd2), Blood stage

SMILES: COc1ccc(NC(=O)N2CCCCN3[C@H](CO)[C@H](c4ccc(C#Cc5ccccc5C#N)cc4)[C@@H]3C2)cc1 [BRC4873]
- EC50 [1, 17]: 261 nM

SMILES: COc1ccc(-c2ccccc2[C@H]2[C@@H](C#N)N(C(=O)C3CCCC3)[C@H]2CO)cc1 [BRD0026]
- EC50 ([1]; read-out: EC50, asexual blood stages, in vitro): 346 nM
- EC50 ([2]; read-out: EC50, late-sexual blood stages, in vitro): 1980 nM
- Solubility (in words) ([3]; initial characterization): good solubility
- Potency against Pf NITD609^R ([4]; relative to Dd2): selectively reduced potency
- EC50 ([4]; strain carrying a point mutation in P. falciparum ATPase4): 1770 nM
- Parasite cytosolic Na^+ concentration [5]: rapid increase
- Cytotoxicity (in words) [6]: low cytotoxicity

SMILES: COc1ccc(NC(=O)N2CCCCCN3[C@H](CO)[C@H](c4ccc(C#Cc5ccccc5)cc4)[C@@H]3C2)cc1 [BRD0185]
- EC50 [1, 17]: 87 nM

SMILES: COc1ccc(NC(=O)N2CCCCN3[C@H](CN)[C@H](c4ccc(C#Cc5ccccc5)cc4)[C@@H]3C2)cc1 [BRD1095]
- EC99.9 ([1]; P. falciparum Dd2): 60 nM
- EC50 [1, 18]: 10 nM
- EC50 [1, 17]: 10 nM
- PBS solubility [3]: 25 µM
- Mouse Plasma protein binding [7]: 99.3%
- Mouse Clint [8]: < 20 µL/min/mg
- Human Clint [9]: < 20 µL/min/mg
- CC50 [10]: 15600 nM
- IC50 [11]: 5100 nM
- AUC0-inf ([12]; IV (3) mg/kg): 14.9 µM·h
- CL ([12]; IV (3) mg/kg): 6.7 mL/min/kg
- MRT0-inf ([12]; IV (3) mg/kg): 39.2 h
- Vss ([12]; IV (3) mg/kg): 16 L/kg
- AUC0-t ([12]; IV (3) mg/kg): 7 ^¶ µM*hr
- Cmax ([12]; PO (10) mg/kg): 600 nM
- T1/2 ([12]; PO (10) mg/kg): 28.8 h
- Tmax ([12]; PO (10) mg/kg): 4 h
- AUC0-t ([12]; PO (10) mg/kg): 11.7 ^¶ µM*hr
- F [12, 19]: 50%

SMILES: COc1ccc(NC(=O)N2CCCCN3[C@H](CO)[C@H](c4ccc(C#Cc5ccccc5)cc4)[C@]3(CO)C2)cc1 [BRD2936]
- EC50 [1, 17]: 1870 nM

SMILES: COc1ccc(NC(=O)N2CCCCN3[C@H](COCCC(=O)O)[C@H](c4ccc(C#Cc5ccccc5)cc4)[C@@H]3C2)cc1 [BRD3316]
- EC50 [1, 20]: 19 nM
- EC50 [1, 18]: 23 nM
- EC50 [1, 17]: 22 nM
- PBS solubility [3]: 91 µM
- Mouse Clint [8]: 38 µL/min/mg
- Human Clint [9]: 34 µL/min/mg
- Cytotoxicity [10]: no significant cytotoxicity
- CC50 [10]: > 50000 nM
- IC50 [11]: > 10000 nM
- AUC0-inf ([12]; IV (3.2) mg/kg): 13.2 µM·h
- CL ([12]; IV (3.2) mg/kg): 7.1 mL/min/kg
- MRT0-inf ([12]; IV (3.2) mg/kg): 3.3 h
- T1/2 ([12]; IV (3.2) mg/kg): 2.3 h
- Vss ([12]; IV (3.2) mg/kg): 1.4 L/kg
- AUC0-inf ([12]; PO (13) mg/kg): 33.5 µM·h
- Cmax ([12]; PO (13) mg/kg): 6800 nM
- F ([12]; PO (13) mg/kg): 63%
- MRT0-inf ([12]; PO (13) mg/kg): 3.9 h
- T1/2 ([12]; PO (13) mg/kg): 2.4 h
- Tmax ([12]; PO (13) mg/kg): 1 h
- AUC0-t ([12]; PO (13) mg/kg): 33.5 ^¶ µM*hr

SMILES: COc1ccc(NC(=O)N2CCCCN3[C@H](CO)[C@H](c4ccc(C#Cc5ccccc5)cc4)[C@@H]3C2)cc1 [BRD3444]
- EC50 [1, 20]: 9 nM
- EC50 [1, 18]: 9 nM
- EC50 [1, 17]: 11 nM
- Potency across P. falciparum Dd2, PfscDHODH and Pf NITD609^R ([1]; three P. falciparum strains): equipotent
- EC50 ([2]; P. falciparum (3D7), Gametocyte (IV-V)): 663 nM
- EC50 ([13]; read-out: EC50, early (E, stages I–III) gametocytes): 282 nM
- EC50 ([13]; read-out: EC50, late (L, stages IV–V) gametocytes): 1440 nM
- EC50 ([14]; read-out: EC50, gamete formation, female (F)): 804 nM
- EC50 ([14]; read-out: EC50, gamete formation, male): ~1000 nM
- EC50 [15]: 1310 nM
- EC50 [16]: 140 nM
- PBS solubility [3]: < 1 µM
- Mouse Plasma protein binding [7]: 99.9%
- Mouse Clint [8]: 248 µL/min/mg
- Human Clint [9]: 142 µL/min/mg
- Cytotoxicity [10]: no significant cytotoxicity
- CC50 [10]: > 50000 nM
- IC50 [11]: 5200 nM
- AUC0-inf ([12]; IV (3) mg/kg): 1.4 µM·h
- CL ([12]; IV (3) mg/kg): 72 mL/min/kg
- MRT0-inf ([12]; IV (3) mg/kg): 2.8 h
- T1/2 ([12]; IV (3) mg/kg): 3.7 h
- Vss ([12]; IV (3) mg/kg): 12 L/kg
- AUC0-t ([12]; IV (3) mg/kg): 1.2 ^¶ µM*hr
- AUC0-inf ([12]; PO (10) mg/kg): 4 µM·h
- Cmax ([12]; PO (10) mg/kg): 600 nM
- T1/2 ([12]; PO (10) mg/kg): 3.2 h
- Tmax ([12]; PO (10) mg/kg): 0.5 h
- AUC0-t ([12]; PO (10) mg/kg): 4 ^¶ µM*hr
- F [12, 19]: 86%

SMILES: COc1ccc(NC(=O)N2CCCCN3[C@H](CN(C)C(C)C)[C@H](c4ccc(C#Cc5ccccc5)cc4)[C@@H]3C2)cc1 [BRD4716]
- EC50 [1, 17]: 24 nM
